Here are results for 37 sequences from the array DNA melting data of Ke et al. (doi:10.1101/2024.01.08.574731).

The nature of series [1]: folding enthalpy; higher = less favourable; fluorescence melt of hairpins on a sequencing array, two-state fit. The note with it: sodium 0.088 M. The method in brief: (§1)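 Folding enthalpy and melting temperature come from bootstrapped two-state fits to Cy3 fluorescence of library hairpins carrying annealed Cy3 and quencher oligos on a sequenced MiSeq flow cell. Imaging was done in 50 mM Na-HEPES pH 8.0, 25 mM NaCl, stepping by 2.5 °C up to 60 °C, and signals were normalised to pre-quench Cy3 and to control constructs. Results of four replicates were combined by inverse variance, and fitted temperatures were raised by 9.35 °C to match UV melts.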

Series [2] is described as follows: melting temperature; fluorescence melt of hairpins on a sequencing array, two-state fit, raised by 9.35 °C to match UV melts. The following applies: sodium 0.088 M. An outline of the steps:
as §1

As for GTCCTCGAAAGAGTAGAC ((((((....)))..))), the folding enthalpy in series [1] is -19.8 kcal/mol. In addition, the Tm in series [2] was 35.9 °C.

As to GTCCTCTCGAAAGAGGAC (((..(((....)))))), the folding enthalpy in series [1] was -36.2 kcal/mol. Also, the Tm in series [2] was 58.5 °C.

Regarding GTCCTGCCGAAAGGCGAC (((..(((....)))))), the folding enthalpy in series [1] is -9.38 kcal/mol. In addition, the Tm in series [2] amounted to 33.2 °C.

Consider GTCCTGGAAACAGGAC ((((((....)))))), for which the folding enthalpy in series [1] is -38.6 kcal/mol. In series [2], the Tm amounted to 63 °C.

On to GTCCTGGGAAACCAAGAC (((.(((....))).))), for which the folding enthalpy in series [1] is -22.4 kcal/mol. For the same sequence, in series [2], the Tm amounted to 34.5 °C.

GTCCTGGGAAACTGGGAC ((((..(....)..)))): in series [1], the folding enthalpy was -26.5 kcal/mol. The Tm in series [2] was found to be 44.8 °C.

As to GTCCTTGGAAACAAGGAC (((((((....))))))), the folding enthalpy in series [1] was -38.8 kcal/mol. In addition, the Tm in series [2] was determined as 59.8 °C.

As for GTCCTTGGAAACAAGGGC (.(((((....))))).), the folding enthalpy in series [1] is -36.7 kcal/mol. For the same sequence, the Tm in series [2] worked out at 52.3 °C.

Take GTCCTTGGAAACAGGGAC ((((.((....)).)))): the folding enthalpy in series [1] is -33 kcal/mol. For the same sequence, the Tm in series [2] is 46.4 °C.

Consider GTCCTTGGAAACGAGGAC (((((.(....).))))), for which the folding enthalpy in series [1] was -40.8 kcal/mol. Also, the Tm in series [2] amounted to 50.7 °C.

Regarding GTCGAACGAAAGTTGAC (((.(((....)))))), the folding enthalpy in series [1] is -23.4 kcal/mol. In addition, the Tm in series [2] was 46.3 °C.

GTCGAACGAAAGTTTGAC (((.(((....))).))): the folding enthalpy in series [1] is -42.2 kcal/mol. In addition, in series [2], the Tm came out at 54.5 °C.

With GTCGAAGAAATTCGAC ((((((....)))))), the folding enthalpy in series [1] is -35.6 kcal/mol. In addition, the Tm in series [2] was 56.2 °C.

For the sequence GTCGAAGCGAAAGCTGAC (((..(((....)))))), the folding enthalpy in series [1] is -14.8 kcal/mol. The Tm in series [2] stood at 46.5 °C.

Regarding GTCGAAGGAAACTTTGGC (.(.(((....))).).), the folding enthalpy in series [1] is -22.4 kcal/mol. In addition, the Tm in series [2] was 29.9 °C.

In the case of GTCGACACGAAAGTGGAC (((..(((....)))))), in series [1], the folding enthalpy is -13.9 kcal/mol. For the same sequence, the Tm in series [2] was 41.2 °C.

For GTCGACGAAAGTCGGAC ((((((....))).))), in series [1], the folding enthalpy was -14.3 kcal/mol. In series [2], the Tm stood at 58.1 °C.

Regarding GTCGACGCGAAAGCGGAC (((..(((....)))))), the folding enthalpy in series [1] was -12.8 kcal/mol. In addition, the Tm in series [2] came to 45.4 °C.

Consider GTCGACGGAAACGTCAAC ((.((((....)))).)), for which, in series [1], the folding enthalpy was -15.6 kcal/mol. Moreover, in series [2], the Tm amounted to 43.5 °C.

GTCGACGGAAACGTCGGC (.(((((....))))).): the folding enthalpy in series [1] is -22.3 kcal/mol. In addition, the Tm in series [2] stood at 64.8 °C.

With GTCGACGGAAACGTTGAC (((.(((....))).))), in series [1], the folding enthalpy is -45.5 kcal/mol. For the same sequence, the Tm in series [2] came to 56.3 °C.

With GTCGACTCGAAAGAGGAC (((..(((....)))))), in series [1], the folding enthalpy was -16.9 kcal/mol. Besides, in series [2], the Tm came to 35.6 °C.

GTCGATGGAAACATTGAC (((.(((....))).))): the folding enthalpy in series [1] is -36.2 kcal/mol. Besides, the Tm in series [2] worked out at 48.3 °C.

Take GTCGATTCGAAAGAAGAC (((..(((....)))))): the folding enthalpy in series [1] was -13 kcal/mol. For the same sequence, the Tm in series [2] was 29.7 °C.

As to GTCGCACCGAAAGGTGAC (((..(((....)))))), the folding enthalpy in series [1] was -8.3 kcal/mol. Further, the Tm in series [2] amounted to 35 °C.

As to GTCGCACGAAAGTGAGAC (((.(((....))).))), the folding enthalpy in series [1] was -30.6 kcal/mol. Besides, in series [2], the Tm amounted to 59.5 °C.

In the case of GTCGCAGGAAACTACGAC ((((.((....)).)))), the folding enthalpy in series [1] was -32.1 kcal/mol. For the same sequence, the Tm in series [2] turned out to be 46.3 °C.

On to GTCGCAGGAAACTGCAAC ((.((((....)))).)), for which the folding enthalpy in series [1] was -16.7 kcal/mol. Also, in series [2], the Tm was 41.1 °C.

Regarding GTCGCCACGAAAGTGGAC (((..(((....)))))), the folding enthalpy in series [1] was -9.49 kcal/mol. Moreover, the Tm in series [2] is 35.7 °C.

Regarding GTCGCCCCGAAAGGGGAC (((..(((....)))))), in series [1], the folding enthalpy was -9.73 kcal/mol. For the same sequence, in series [2], the Tm was 40.1 °C.

Turning to GTCGCCGAAAGGCAAGAC ((((((....)))..))), in series [1], the folding enthalpy was -15.4 kcal/mol. The Tm in series [2] is 49.8 °C.

Regarding GTCGCCGAAAGGCAGAC ((((((....))).))), in series [1], the folding enthalpy is -17.7 kcal/mol. Also, the Tm in series [2] amounted to 61.7 °C.

As to GTCGCCGAAAGGCCTGAC ((((((....)))..))), the folding enthalpy in series [1] was -12.4 kcal/mol. Besides, the Tm in series [2] was 31.8 °C.

Turning to GTCGCCGAAAGGCGTGAC ((((((....)))..))), the folding enthalpy in series [1] was -8.03 kcal/mol. Moreover, in series [2], the Tm is 36.3 °C.

With GTCGCCGAAAGGCTTGAC ((((((....)))..))), the folding enthalpy in series [1] is -12.1 kcal/mol. Moreover, the Tm in series [2] stood at 39.7 °C.

With GTCGCCGGAAACGGCAAC ((.((((....)))).)), the folding enthalpy in series [1] is -11.2 kcal/mol. Also, the Tm in series [2] amounted to 47.1 °C.

For GTCGCTCGAAAGAGGGAC (((.(((....))).))), in series [1], the folding enthalpy is -44.3 kcal/mol. Also, the Tm in series [2] came out at 63.2 °C.
